ChEMBL document CHEMBL1275282, “Synthesis, characterization, oxidative degradation, antibacterial activity and acetylcholinesterase/butyrylcholinesterase inhibitory effects of some new phosphorus(V) hydrazides” (Eur J Med Chem, 2010)

Legend:
Bacillus subtilis [1] = assay: Antibacterial activity against Bacillus subtilis at 5 mg/ml after 20-24 hrs by filter paper disc method; type: functional; details: read-out: DIZ
How it was run: (§1)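 Filter paper disc diffusion on nutrient agar, with nutrient-agar cultures as inocula. 6.5 mm paper discs were saturated with test solutions at 5 or 10 mg ml-1, with chloramphenicol at the same levels as reference. Plates were incubated at 37 ± 1 °C for 20–24 h. The growth-inhibition zone diameter was measured, and three diameters were averaged per sample.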

[2] = Lipophilicity, log P of the compound; type: physicochemical; details: octanol/water
Bacillus subtilis [3] = assay: Antibacterial activity against Bacillus subtilis at 10 mg/ml after 20-24 hrs by filter paper disc method; type: functional; details: read-out: DIZ; how it was run: as §1
Escherichia coli [4] = assay: Antibacterial activity against Escherichia coli at 5 mg/ml after 20-24 hrs by filter paper disc method.; type: functional; details: read-out: DIZ; how it was run: as §1
Pseudomonas aeruginosa [5] = assay: Antibacterial activity against Pseudomonas aeruginosa at 10 mg/ml after 20-24 hrs by filter paper disc method.; type: functional; details: read-out: DIZ; how it was run: as §1
Acetylcholinesterase = Acetylcholinesterase (Homo sapiens, UniProt P22303); assay: Inhibition of human AChE by Ellman method
Chain of Acetylcholinesterase (P22303 whole entry): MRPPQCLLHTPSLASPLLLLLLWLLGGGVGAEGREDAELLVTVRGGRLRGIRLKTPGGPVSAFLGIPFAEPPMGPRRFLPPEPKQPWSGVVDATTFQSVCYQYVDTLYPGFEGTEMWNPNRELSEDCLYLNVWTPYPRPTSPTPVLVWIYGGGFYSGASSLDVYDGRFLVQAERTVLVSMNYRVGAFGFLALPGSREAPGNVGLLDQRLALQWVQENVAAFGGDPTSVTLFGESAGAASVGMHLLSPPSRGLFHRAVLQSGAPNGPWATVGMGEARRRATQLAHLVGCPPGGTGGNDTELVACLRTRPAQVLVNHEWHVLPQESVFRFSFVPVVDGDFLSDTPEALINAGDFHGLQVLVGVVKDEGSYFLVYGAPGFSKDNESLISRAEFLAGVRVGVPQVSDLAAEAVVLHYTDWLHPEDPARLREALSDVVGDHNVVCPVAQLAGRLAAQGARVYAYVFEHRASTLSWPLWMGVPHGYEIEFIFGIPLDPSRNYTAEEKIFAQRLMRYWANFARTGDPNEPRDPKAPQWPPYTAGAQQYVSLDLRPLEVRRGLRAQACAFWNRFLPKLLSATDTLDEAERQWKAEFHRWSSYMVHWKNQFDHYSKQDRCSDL

Cholinesterase = Cholinesterase (Homo sapiens, UniProt P06276); assay: Inhibition of human BChE by Ellman method
Chain of Cholinesterase (P06276 whole entry): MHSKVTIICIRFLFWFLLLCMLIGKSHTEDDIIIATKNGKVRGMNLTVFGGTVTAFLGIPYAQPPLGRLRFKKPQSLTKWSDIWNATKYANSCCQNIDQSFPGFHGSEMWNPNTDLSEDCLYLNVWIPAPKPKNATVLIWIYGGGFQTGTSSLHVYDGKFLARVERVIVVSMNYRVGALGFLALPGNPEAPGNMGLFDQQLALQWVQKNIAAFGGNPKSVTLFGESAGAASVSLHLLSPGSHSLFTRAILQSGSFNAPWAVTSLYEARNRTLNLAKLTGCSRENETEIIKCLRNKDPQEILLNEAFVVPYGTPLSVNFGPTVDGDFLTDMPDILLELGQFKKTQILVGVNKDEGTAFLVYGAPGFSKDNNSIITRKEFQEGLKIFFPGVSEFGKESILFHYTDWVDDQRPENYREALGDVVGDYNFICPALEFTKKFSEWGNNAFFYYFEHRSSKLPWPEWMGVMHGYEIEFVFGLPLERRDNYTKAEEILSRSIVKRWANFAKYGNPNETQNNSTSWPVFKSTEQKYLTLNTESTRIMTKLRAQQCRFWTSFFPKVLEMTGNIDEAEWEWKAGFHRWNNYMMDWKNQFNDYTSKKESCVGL
How it was run: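 BChE activity was run as in the Ellman AChE format: thiocholine released from butyrylthiocholine was read with DTNB. Lyophilised enzyme was diluted in 100 mM phosphate buffer, pH 8. IC50 was taken from a plot of VI/V0 against log[I].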

Pseudomonas aeruginosa [6] = assay: Antibacterial activity against Pseudomonas aeruginosa at 5 mg/ml after 20-24 hrs by filter paper disc method.; type: functional; details: read-out: DIZ; how it was run: as §1
Staphylococcus aureus [7] = assay: Antibacterial activity against Staphylococcus aureus at 10 mg/ml after 20-24 hrs by filter paper disc method; type: functional; details: read-out: DIZ; how it was run: as §1
Escherichia coli [8] = assay: Antibacterial activity against Escherichia coli at 10 mg/ml after 20-24 hrs by filter paper disc method; type: functional; details: read-out: DIZ; how it was run: as §1
Bacillus cereus [9] = assay: Antibacterial activity against Bacillus cereus at 10 mg/ml after 20-24 hrs by filter paper disc method; type: functional; details: read-out: DIZ; how it was run: as §1
Bacillus cereus [10] = assay: Antibacterial activity against Bacillus cereus at 5 mg/ml after 20-24 hrs by filter paper disc method; type: functional; details: read-out: DIZ; how it was run: as §1
Klebsiella pneumoniae [11] = assay: Antibacterial activity against Klebsiella pneumoniae at 5 mg/ml after 20-24 hrs by filter paper disc method; type: functional; details: read-out: DIZ; how it was run: as §1
Klebsiella pneumoniae [12] = assay: Antibacterial activity against Klebsiella pneumoniae at 10 mg/ml after 20-24 hrs by filter paper disc method; type: functional; details: read-out: DIZ; how it was run: as §1
Staphylococcus aureus [13] = assay: Antibacterial activity against Staphylococcus aureus at 5 mg/ml after 20-24 hrs by filter paper disc method; type: functional; details: read-out: DIZ; how it was run: as §1

Question: With O=P(O)(NN1CCCCC1)Oc1ccccc1 as the compound, how does the zone of inhibition at 5000 µg/mL (Bacillus subtilis [1]) read?
Answer: 7 mm

Question: And the logP [2]?
Answer: 1.29

Question: And the zone of inhibition at 10000 µg/mL (Bacillus subtilis [3])?
Answer: 15 mm

Question: What about the zone of inhibition at 5000 µg/mL (Escherichia coli [4]) of the same compound?
Answer: 7 mm

Question: And the zone of inhibition at 10000 µg/mL (Pseudomonas aeruginosa [5])?
Answer: 10 mm

Question: What about the IC50 (Acetylcholinesterase) of the same compound?
Answer: 5490 µM

Question: And the IC50 (Cholinesterase)?
Answer: 1580 µM

Question: And the zone of inhibition at 5000 µg/mL (Pseudomonas aeruginosa [6])?
Answer: 5 mm

Question: And the zone of inhibition at 10000 µg/mL (Staphylococcus aureus [7])?
Answer: 8 mm

Question: And the zone of inhibition at 10000 µg/mL (Escherichia coli [8])?
Answer: 11 mm

Question: For O=P(NN1CCOCC1)(NN1CCOCC1)Oc1ccccc1Cl, which zone of inhibition at 10000 µg/mL (Bacillus cereus [9]) is on record?
Answer: 10 mm

Question: What about the zone of inhibition at 5000 µg/mL (Escherichia coli [4]) of the same compound?
Answer: 7 mm

Question: What about the zone of inhibition at 10000 µg/mL (Escherichia coli [8]) of the same compound?
Answer: 10 mm

Question: And the zone of inhibition at 5000 µg/mL (Bacillus cereus [10])?
Answer: 7 mm

Question: For Cc1ccc(OP(=O)(NN2CCOCC2)NN2CCOCC2)cc1, which zone of inhibition at 5000 µg/mL (Bacillus subtilis [1]) is on record?
Answer: 8 mm

Question: And the zone of inhibition at 10000 µg/mL (Bacillus subtilis [3])?
Answer: 18 mm

Question: And the zone of inhibition at 5000 µg/mL (Escherichia coli [4])?
Answer: 6 mm

Question: And the zone of inhibition at 5000 µg/mL (Klebsiella pneumoniae [11])?
Answer: 7 mm

Question: And the zone of inhibition at 10000 µg/mL (Klebsiella pneumoniae [12])?
Answer: 14 mm

Question: And the zone of inhibition at 10000 µg/mL (Staphylococcus aureus [7])?
Answer: 13 mm

Question: And the zone of inhibition at 5000 µg/mL (Staphylococcus aureus [13])?
Answer: 10 mm

Question: What about the zone of inhibition at 10000 µg/mL (Escherichia coli [8]) of the same compound?
Answer: 11 mm

Question: For O=P(NN1CCCCC1)(NN1CCCCC1)Oc1ccccc1, which zone of inhibition at 5000 µg/mL (Bacillus subtilis [1]) is on record?
Answer: 6 mm

Question: What about the zone of inhibition at 10000 µg/mL (Bacillus cereus [9]) of the same compound?
Answer: 14 mm

Question: What about the zone of inhibition at 10000 µg/mL (Bacillus subtilis [3]) of the same compound?
Answer: 13 mm

Question: What about the zone of inhibition at 5000 µg/mL (Escherichia coli [4]) of the same compound?
Answer: 7 mm

Question: What about the zone of inhibition at 5000 µg/mL (Klebsiella pneumoniae [11]) of the same compound?
Answer: 5 mm

Question: And the zone of inhibition at 10000 µg/mL (Klebsiella pneumoniae [12])?
Answer: 15 mm

Question: What about the zone of inhibition at 10000 µg/mL (Staphylococcus aureus [7]) of the same compound?
Answer: 17 mm

Question: What about the zone of inhibition at 5000 µg/mL (Staphylococcus aureus [13]) of the same compound?
Answer: 11 mm

Question: And the zone of inhibition at 10000 µg/mL (Escherichia coli [8])?
Answer: 15 mm

Question: What about the zone of inhibition at 5000 µg/mL (Bacillus cereus [10]) of the same compound?
Answer: 5 mm

Question: For O=C(NP(=O)(NN1CCOCC1)NN1CCOCC1)c1ccccc1, which zone of inhibition at 5000 µg/mL (Bacillus subtilis [1]) is on record?
Answer: 7 mm

Question: What about the logP [2] of the same compound?
Answer: -0.78

Question: And the zone of inhibition at 10000 µg/mL (Bacillus subtilis [3])?
Answer: 13 mm

Question: And the zone of inhibition at 5000 µg/mL (Escherichia coli [4])?
Answer: 6 mm

Question: What about the IC50 (Acetylcholinesterase) of the same compound?
Answer: 18600 µM

Question: What about the IC50 (Cholinesterase) of the same compound?
Answer: 2140 µM

Question: What about the zone of inhibition at 10000 µg/mL (Staphylococcus aureus [7]) of the same compound?
Answer: 8 mm

Question: What about the zone of inhibition at 10000 µg/mL (Escherichia coli [8]) of the same compound?
Answer: 11 mm

Question: Which results are given for O=C(NP(=O)(NN1CCOCC1)NN1CCOCC1)c1ccc(Cl)cc1?
Answer: zone of inhibition at 5000 µg/mL (Bacillus subtilis [1]): 5 mm; zone of inhibition at 10000 µg/mL (Bacillus cereus [9]): 8 mm; zone of inhibition at 10000 µg/mL (Bacillus subtilis [3]): 12 mm; zone of inhibition at 5000 µg/mL (Escherichia coli [4]): 6 mm; zone of inhibition at 10000 µg/mL (Escherichia coli [8]): 13 mm

Question: For COc1ccc(C(=O)NP(=O)(NN2CCOCC2)NN2CCOCC2)cc1, which zone of inhibition at 5000 µg/mL (Bacillus subtilis [1]) is on record?
Answer: 7 mm

Question: What about the zone of inhibition at 10000 µg/mL (Bacillus cereus [9]) of the same compound?
Answer: 7 mm

Question: And the zone of inhibition at 10000 µg/mL (Bacillus subtilis [3])?
Answer: 13 mm

Question: What about the zone of inhibition at 10000 µg/mL (Escherichia coli [8]) of the same compound?
Answer: 7 mm

Question: For O=C(NP(=O)(NN1CCCCC1)NN1CCCCC1)c1ccccc1, which zone of inhibition at 5000 µg/mL (Bacillus subtilis [1]) is on record?
Answer: 9 mm

Question: And the logP [2]?
Answer: 1.35

Question: What about the zone of inhibition at 10000 µg/mL (Bacillus subtilis [3]) of the same compound?
Answer: 19 mm

Question: And the IC50 (Acetylcholinesterase)?
Answer: 1950 µM

Question: What about the IC50 (Cholinesterase) of the same compound?
Answer: 430 µM

Question: What about the zone of inhibition at 10000 µg/mL (Staphylococcus aureus [7]) of the same compound?
Answer: 7 mm

Question: Which results are given for O=P(NN1CCOCC1)(NN1CCOCC1)c1ccccc1?
Answer: logP [2]: -1.12; IC50 (Cholinesterase): 2450 µM

Question: Which results are given for O=P(NN1CCOCC1)(NN1CCOCC1)Oc1ccccc1?
Answer: logP [2]: -0.54; IC50 (Acetylcholinesterase): 9550 µM; IC50 (Cholinesterase): 1620 µM

Question: With O=C(N[C@H](CO)[C@H](O)c1ccc([N+](=O)[O-])cc1)C(Cl)Cl [CHLORAMPHENICOL] as the compound, how does the zone of inhibition at 5000 µg/mL (Bacillus subtilis [1]) read?
Answer: 14 mm

Question: And the zone of inhibition at 10000 µg/mL (Bacillus cereus [9])?
Answer: 15 mm

Question: What about the zone of inhibition at 10000 µg/mL (Bacillus subtilis [3]) of the same compound?
Answer: 17 mm

Question: And the zone of inhibition at 5000 µg/mL (Escherichia coli [4])?
Answer: 13 mm

Question: What about the zone of inhibition at 5000 µg/mL (Klebsiella pneumoniae [11]) of the same compound?
Answer: 11 mm

Question: And the zone of inhibition at 10000 µg/mL (Pseudomonas aeruginosa [5])?
Answer: 7 mm

Question: And the zone of inhibition at 10000 µg/mL (Klebsiella pneumoniae [12])?
Answer: 15 mm

Question: And the zone of inhibition at 10000 µg/mL (Staphylococcus aureus [7])?
Answer: 22 mm

Question: What about the zone of inhibition at 5000 µg/mL (Staphylococcus aureus [13]) of the same compound?
Answer: 17 mm

Question: What about the zone of inhibition at 10000 µg/mL (Escherichia coli [8]) of the same compound?
Answer: 17 mm

Question: What about the zone of inhibition at 5000 µg/mL (Bacillus cereus [10]) of the same compound?
Answer: 12 mm
